Measurements published in ChEMBL document CHEMBL5696442, “Discovery of type II inhibitors of TGFβ-activated kinase 1 (TAK1) and mitogen-activated protein kinase kinase kinase kinase 2 (MAP4K2)” (J Med Chem, 2015).

Assays:
[1] = target: T1, Ephrin type-B receptor 4 (Homo sapiens) (UniProt P54760); assay: Inhibition of EphB4 ACT labeling site in human Huh-7 cell lysate at 1 uM by KiNativ Profiling analysis relative to control; type: subcellular
T1 sequence (whole entry): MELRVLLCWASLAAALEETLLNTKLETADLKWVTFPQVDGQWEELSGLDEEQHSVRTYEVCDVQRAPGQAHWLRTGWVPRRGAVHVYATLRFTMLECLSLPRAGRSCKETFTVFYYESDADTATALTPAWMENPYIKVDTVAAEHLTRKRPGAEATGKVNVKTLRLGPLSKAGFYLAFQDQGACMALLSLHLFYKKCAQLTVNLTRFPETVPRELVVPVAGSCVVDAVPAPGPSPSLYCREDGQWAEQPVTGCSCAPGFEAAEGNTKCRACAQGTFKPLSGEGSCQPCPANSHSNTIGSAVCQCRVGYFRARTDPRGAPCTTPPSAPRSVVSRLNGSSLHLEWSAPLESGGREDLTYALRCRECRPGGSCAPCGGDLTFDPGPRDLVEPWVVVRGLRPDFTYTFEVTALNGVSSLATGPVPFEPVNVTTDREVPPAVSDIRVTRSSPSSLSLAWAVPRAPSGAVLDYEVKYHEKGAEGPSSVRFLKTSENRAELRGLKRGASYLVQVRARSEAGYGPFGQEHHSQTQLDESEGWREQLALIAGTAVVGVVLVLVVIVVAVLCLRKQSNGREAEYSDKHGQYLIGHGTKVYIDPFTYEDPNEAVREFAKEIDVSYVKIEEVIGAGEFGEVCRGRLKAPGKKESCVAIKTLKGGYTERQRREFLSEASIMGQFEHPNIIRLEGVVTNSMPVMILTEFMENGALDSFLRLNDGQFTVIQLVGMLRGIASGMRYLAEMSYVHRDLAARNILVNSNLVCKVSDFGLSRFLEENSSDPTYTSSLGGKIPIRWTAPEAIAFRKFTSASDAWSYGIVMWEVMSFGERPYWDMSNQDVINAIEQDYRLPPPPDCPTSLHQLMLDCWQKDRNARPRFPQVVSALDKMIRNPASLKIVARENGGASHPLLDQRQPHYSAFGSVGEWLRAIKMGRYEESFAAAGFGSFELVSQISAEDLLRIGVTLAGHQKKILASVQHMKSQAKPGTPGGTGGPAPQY

[2] = target: T2, Phosphatidylinositol 5-phosphate 4-kinase type-2 gamma (Homo sapiens) (UniProt Q8TBX8); assay: Inhibition of PIP4K2C ATP labeling site harbouring VKELPTLKDMDFLNK in human A-375 cells at 0.05 uM by KiNativ Profiling analysis relative to control; type: cell-based
T2 sequence (whole entry): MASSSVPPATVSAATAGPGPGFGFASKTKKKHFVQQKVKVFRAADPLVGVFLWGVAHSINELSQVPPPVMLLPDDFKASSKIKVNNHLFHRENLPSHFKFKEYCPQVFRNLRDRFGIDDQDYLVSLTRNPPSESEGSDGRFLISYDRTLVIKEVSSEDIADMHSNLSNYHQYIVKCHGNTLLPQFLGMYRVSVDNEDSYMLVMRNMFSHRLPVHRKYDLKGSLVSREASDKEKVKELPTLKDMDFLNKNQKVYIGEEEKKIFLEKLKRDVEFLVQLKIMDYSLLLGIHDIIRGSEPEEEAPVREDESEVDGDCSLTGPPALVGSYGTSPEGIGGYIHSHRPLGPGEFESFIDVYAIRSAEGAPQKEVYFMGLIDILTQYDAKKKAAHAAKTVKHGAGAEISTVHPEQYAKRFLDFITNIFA

BaF3 = assay: Antiproliferative activity against parental mouse BaF3 cells harbouring Bcr/Abl assessed reduction in cell viability measured after 48 hrs by Celltiter-glo assay; type: functional, cell-based; conditions: BaF3, 48 h
Outline: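 Cells were grown with serial dilutions of compound for 48 h, and viability was read by CellTiter-Glo. IC50 was derived from the dose–response curve. Parental Ba/F3 cells were grown in the presence of interleukin 3. The BCR-ABL line is BCR-ABL-dependent Ba/F3.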

[3] = target: 3-phosphoinositide-dependent protein kinase 1 (Homo sapiens) (UniProt O15530); assay: Inhibition of PDK1 Protein Kinase Domain in human A-375 cells at 0.05 uM by KiNativ Profiling analysis relative to control
[4] = target: Calcium/calmodulin-dependent protein kinase type 1 (Homo sapiens) (UniProt Q14012); assay: Inhibition of CaMK1a Lys1 labeling site in human A-375 cells at 0.05 uM by KiNativ Profiling analysis relative to control; type: cell-based
[5] = target: Serine/threonine-protein kinase 38-like (Homo sapiens) (UniProt Q9Y2H1); assay: Inhibition of NDR2 Lys2 labeling site in human A-375 cells at 0.05 uM by KiNativ Profiling analysis relative to control; type: cell-based
[6] = target: T3, Mixed lineage kinase domain-like protein (Homo sapiens) (UniProt Q8NB16); assay: Inhibition of MLKL Lys1 labeling site in human A-375 cells at 0.05 uM by KiNativ Profiling analysis relative to control; type: cell-based
T3 sequence (whole entry): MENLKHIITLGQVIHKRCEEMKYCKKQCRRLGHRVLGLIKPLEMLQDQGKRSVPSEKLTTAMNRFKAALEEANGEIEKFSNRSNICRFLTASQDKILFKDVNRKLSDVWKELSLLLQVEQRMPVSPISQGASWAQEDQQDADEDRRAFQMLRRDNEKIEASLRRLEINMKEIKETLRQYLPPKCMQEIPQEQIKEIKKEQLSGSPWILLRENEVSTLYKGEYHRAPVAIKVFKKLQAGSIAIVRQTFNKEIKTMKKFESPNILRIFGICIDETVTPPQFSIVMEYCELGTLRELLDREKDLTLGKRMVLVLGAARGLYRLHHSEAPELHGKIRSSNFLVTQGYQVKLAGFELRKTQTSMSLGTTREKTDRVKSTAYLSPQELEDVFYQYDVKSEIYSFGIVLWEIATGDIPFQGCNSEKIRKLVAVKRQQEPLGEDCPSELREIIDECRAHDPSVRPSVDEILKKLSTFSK

[7] = target: Receptor tyrosine-protein kinase erbB-3 (Homo sapiens) (UniProt P21860); assay: Inhibition of HER3/ErbB3 ACT labeling site in human A-375 cells at 0.05 uM by KiNativ Profiling analysis relative to control; type: cell-based
[8] = target: DNA-PK/Ku70/Ku85 (Homo sapiens) (UniProt P78527+P12956+P13010); assay: Inhibition of DNAPK ATP labeling site harbouring EHPFLVKGGEDLR in human A-375 cells at 0.5 uM by KiNativ Profiling analysis relative to control; type: cell-based
Outline: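 Live A375 melanoma cells were treated with compound at 0.5 or 5 μM, then lysed. Lysates were labeled with a lysine-reactive ATP or ADP-biotin probe. The read-out was protection of each kinase probe-labeling site from labeling, relative to control.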

[9] = target: Cyclin-dependent kinase 2 (Homo sapiens) (UniProt P24941); assay: Inhibition of CDK2 Lys1 labeling site in human A-375 cells at 5 uM by KiNativ Profiling analysis relative to control; type: cell-based
Outline: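 Intact A375 melanoma cells were treated with compound at 5 or 0.5 μM, then lysed. Lysate kinases were labeled with a lysine-reactive ATP or ADP-biotin probe (KiNativ). Inhibition is read as protection of each kinase labeling site from probe labeling.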

Serine/threonine-protein kinase 38-like (Homo sapiens), sequence (Q9Y2H1 2-464 limits assumed): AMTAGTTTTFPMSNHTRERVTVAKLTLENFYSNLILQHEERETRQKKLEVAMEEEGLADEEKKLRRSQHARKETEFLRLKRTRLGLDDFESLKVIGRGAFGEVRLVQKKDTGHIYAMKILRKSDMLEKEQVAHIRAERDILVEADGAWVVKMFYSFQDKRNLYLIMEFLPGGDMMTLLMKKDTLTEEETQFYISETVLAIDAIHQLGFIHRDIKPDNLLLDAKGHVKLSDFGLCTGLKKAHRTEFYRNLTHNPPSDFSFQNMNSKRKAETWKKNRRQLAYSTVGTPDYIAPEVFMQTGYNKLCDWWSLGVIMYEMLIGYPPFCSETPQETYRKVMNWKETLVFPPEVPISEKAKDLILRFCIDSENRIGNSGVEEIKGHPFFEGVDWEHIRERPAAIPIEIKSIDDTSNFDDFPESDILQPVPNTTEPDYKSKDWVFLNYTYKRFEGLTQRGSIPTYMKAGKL
3-phosphoinositide-dependent protein kinase 1 (Homo sapiens), sequence (O15530 whole entry, looked up, the tested form may be a part): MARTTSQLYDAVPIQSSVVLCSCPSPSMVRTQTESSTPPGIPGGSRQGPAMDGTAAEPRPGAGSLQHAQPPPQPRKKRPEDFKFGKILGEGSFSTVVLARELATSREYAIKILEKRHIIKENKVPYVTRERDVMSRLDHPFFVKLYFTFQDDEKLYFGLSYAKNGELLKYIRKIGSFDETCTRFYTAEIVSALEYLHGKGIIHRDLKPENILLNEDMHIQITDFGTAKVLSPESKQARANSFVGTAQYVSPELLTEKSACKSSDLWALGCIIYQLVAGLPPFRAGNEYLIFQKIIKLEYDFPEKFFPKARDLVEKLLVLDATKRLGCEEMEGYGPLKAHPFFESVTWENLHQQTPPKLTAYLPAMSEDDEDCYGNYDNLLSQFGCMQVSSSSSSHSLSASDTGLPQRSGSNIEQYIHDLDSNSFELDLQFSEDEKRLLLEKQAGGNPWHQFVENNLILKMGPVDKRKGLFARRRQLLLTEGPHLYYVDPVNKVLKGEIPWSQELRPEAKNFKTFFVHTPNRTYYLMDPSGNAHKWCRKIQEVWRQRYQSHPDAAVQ
Calcium/calmodulin-dependent protein kinase type 1 (Homo sapiens), sequence (Q14012 whole entry, looked up): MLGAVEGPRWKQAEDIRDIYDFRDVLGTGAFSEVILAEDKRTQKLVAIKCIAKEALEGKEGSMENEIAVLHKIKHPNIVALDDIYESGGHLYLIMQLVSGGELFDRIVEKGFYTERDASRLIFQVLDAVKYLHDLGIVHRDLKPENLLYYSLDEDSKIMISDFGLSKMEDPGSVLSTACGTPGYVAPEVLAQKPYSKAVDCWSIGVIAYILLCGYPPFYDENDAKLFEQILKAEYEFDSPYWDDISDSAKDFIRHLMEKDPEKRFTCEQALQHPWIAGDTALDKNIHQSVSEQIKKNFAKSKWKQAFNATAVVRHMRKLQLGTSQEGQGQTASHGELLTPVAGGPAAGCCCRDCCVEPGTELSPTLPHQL
Receptor tyrosine-protein kinase erbB-3 (Homo sapiens), sequence (P21860 whole entry): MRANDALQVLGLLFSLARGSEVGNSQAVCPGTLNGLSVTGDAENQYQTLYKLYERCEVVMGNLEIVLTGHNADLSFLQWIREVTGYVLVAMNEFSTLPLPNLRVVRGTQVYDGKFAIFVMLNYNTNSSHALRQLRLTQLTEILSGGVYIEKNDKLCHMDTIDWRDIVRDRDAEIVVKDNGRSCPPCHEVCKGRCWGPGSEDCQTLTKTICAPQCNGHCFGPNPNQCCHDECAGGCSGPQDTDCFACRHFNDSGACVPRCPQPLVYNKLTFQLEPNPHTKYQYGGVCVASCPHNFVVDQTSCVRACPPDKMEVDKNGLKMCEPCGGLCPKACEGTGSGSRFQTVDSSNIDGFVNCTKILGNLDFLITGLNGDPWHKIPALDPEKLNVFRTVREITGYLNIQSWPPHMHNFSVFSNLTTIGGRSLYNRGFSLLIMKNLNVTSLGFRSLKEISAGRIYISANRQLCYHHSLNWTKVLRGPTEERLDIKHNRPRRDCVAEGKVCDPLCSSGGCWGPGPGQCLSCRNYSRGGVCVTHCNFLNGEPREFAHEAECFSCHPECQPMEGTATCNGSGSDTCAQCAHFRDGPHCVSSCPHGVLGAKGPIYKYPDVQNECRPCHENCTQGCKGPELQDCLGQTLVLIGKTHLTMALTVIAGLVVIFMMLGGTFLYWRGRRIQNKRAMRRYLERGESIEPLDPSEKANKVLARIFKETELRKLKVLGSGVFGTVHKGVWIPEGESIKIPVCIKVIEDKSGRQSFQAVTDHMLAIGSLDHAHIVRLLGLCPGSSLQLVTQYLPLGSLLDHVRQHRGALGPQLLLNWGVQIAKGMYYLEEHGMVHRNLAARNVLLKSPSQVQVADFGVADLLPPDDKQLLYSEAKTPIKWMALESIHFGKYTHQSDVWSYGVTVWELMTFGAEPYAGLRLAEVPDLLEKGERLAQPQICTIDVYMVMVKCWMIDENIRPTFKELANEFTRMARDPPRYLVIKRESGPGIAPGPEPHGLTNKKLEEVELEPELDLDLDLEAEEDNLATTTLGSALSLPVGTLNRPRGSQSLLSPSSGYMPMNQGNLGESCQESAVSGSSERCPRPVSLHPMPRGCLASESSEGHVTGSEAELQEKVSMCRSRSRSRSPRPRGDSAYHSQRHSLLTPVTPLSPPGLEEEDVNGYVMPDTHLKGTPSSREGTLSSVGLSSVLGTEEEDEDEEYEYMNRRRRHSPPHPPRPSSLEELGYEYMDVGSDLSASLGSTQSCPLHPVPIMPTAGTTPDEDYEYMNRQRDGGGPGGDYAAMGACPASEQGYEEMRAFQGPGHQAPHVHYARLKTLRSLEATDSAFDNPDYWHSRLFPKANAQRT

**Q.** For `CNc1cc(Oc2cc(C(=O)Nc3cc(-n4cnc(C)c4)cc(C(F)(F)F)c3)ccc2C)ncn1`, which inhibition [1] is on record?
**A.** 1.2%

**Q.** How did the inhibition [2] turn out when `CCN1CCN(Cc2ccc(NC(=O)c3ccc(C)c(Oc4ccnc5[nH]ccc45)c3)cc2C(F)(F)F)CC1` was run?
**A.** -1.1%

**Q.** What about the IC50 (BaF3) of the same compound?
**A.** 18 nM

**Q.** What about the inhibition [3] of the same compound?
**A.** 11.2%

**Q.** What about the inhibition [4] of the same compound?
**A.** 34.9%

**Q.** And the inhibition [5]?
**A.** 14.8%

**Q.** And the inhibition [6]?
**A.** 14.8%

**Q.** And the inhibition [7]?
**A.** 4.1%

**Q.** And the inhibition [8]?
**A.** 3.2%

**Q.** And the inhibition [9]?
**A.** 37.3%

**Q.** `CCN1CCN(Cc2ccc(NC(=O)c3ccc(C)c(/C=C/c4cnc5[nH]ccc5c4OC)c3)cc2C(F)(F)F)CC1` was tested. Which inhibition [2] did it give?
**A.** -7.3%

**Q.** What about the IC50 (BaF3) of the same compound?
**A.** 10 nM

**Q.** And the inhibition [3]?
**A.** -1.5%

**Q.** What about the inhibition [4] of the same compound?
**A.** 21.5%

**Q.** And the inhibition [5]?
**A.** 11.6%

**Q.** And the inhibition [6]?
**A.** 12.8%

**Q.** What about the inhibition [7] of the same compound?
**A.** 11.2%

**Q.** What about the inhibition [8] of the same compound?
**A.** 13.8%

**Q.** What about the inhibition [9] of the same compound?
**A.** 17.6%

**Q.** `CNc1cc(Oc2cc(C(=O)Nc3cc(N4CCN(C)CC4)cc(C(F)(F)F)c3)ccc2C)ncn1` was tested. Which inhibition [1] did it give?
**A.** 0.2%
